# Source: ChEMBL document CHEMBL4811231, “Discovery and structural optimization of 3-O-β-chacotriosyl oleanane-type triterpenoids as potent entry inhibitors of SARS-CoV-2 virus infections” (Eur J Med Chem, 2021)
# What was measured:
# [1] = Selectivity index, ratio of CC50 for cytotoxicity against human 293T/ACE2 cells to IC50 for SARS-CoV-2 spike glycoprotein S inhibition; assay type: toxicity, cell-based; conditions: read-out: Selectivity Index
# [2] = Cytotoxicity against human 293T/ACE2 cells measured after 48 hrs by MTT assay; assay type: cell-based; conditions: 293t/ace2, 48 h
# Procedure, shortened: (§1)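 MTT assay on monolayers of 293T-ACE2 or Vero-E6 cells. Cells were rinsed with PBS and exposed to compound for 48 h, then given 0.5 mg/mL MTT for 4 h at 37 °C. Formazan was dissolved in DMSO and absorbance read at 570 nm.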
# [3] = Binding affinity to SARS-CoV-2 spike glycoprotein S2 measured by Surface plasmon resonance; set-up: species or system Severe acute respiratory syndrome-related coronavirus
# Procedure, shortened: (§2)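 Compound was immobilised on the chip by photo-crosslinking. Recombinant SARS-CoV-2 S-trimer, S1 or S2 protein was injected at a series of concentrations in PBST (0.1% Tween 20, pH 7.4) at 4 °C. Binding lasted 600 s and dissociation 360 s, at 0.5 µL/s. The chip was regenerated with glycine-HCl pH 2.0.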
# Vero E6 [4] = experiment: Inhibition of SARS-CoV-2 spike glycoprotein S2 in human HEK293T cells transfected with pAAV-IRES-GFP-SARS-CoV-2 S assessed as inhibition of membrane fusion to african green monkey Vero E6 cells […] pretreated at 2.5 to 20 uM for 30 mins measured after 24 hrs by cell-cell fusion based fluorescence microscopy; conditions: Severe acute respiratory syndrome-related coronavirus, dose 2.5-20 µM
# Procedure, shortened: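 Effector HEK-293T cells were transfected with pAAV-IRES-GFP-SARS-CoV-2 S, or with empty pAAV-IRES-GFP as vehicle. They were pretreated with compound for 30 min and overlaid on Vero-E6 target cells seeded 6 h earlier (20,000/well). After 24 h, three random fields were imaged by fluorescence microscopy.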
# [5] = Binding affinity to SARS-CoV-2 spike glycoprotein S1 measured by Surface plasmon resonance; set-up: species or system Severe acute respiratory syndrome-related coronavirus; procedure, shortened: as §2
# Vero C1008 = experiment: Cytotoxicity against African Green monkey Vero E6 cells measured after 48 hrs by MTT assay; assay type: cell-based; conditions: chlorocebus sabaeus, vero c1008, 48 h; procedure, shortened: as §1
# [6] = Antiviral activity against SARS-CoV-2 Wuhan-HU-1 preincubated for 1 hr with African green monkey VeroE6 cells assessed as inhibition of viral infection by measuring total RNA after 24 hrs by qPCR analysis; assay type: functional, cell-based, Vero E6; conditions: Severe acute respiratory syndrome-related coronavirus, Wuhan-HU-1, Vero C1008
# [7] = Inhibition of SARS-CoV-2 spike glycoprotein S1 binding to human ACE2 receptor in co-transfected human HEK293T cells at 40 uM measured by Co-immunoprecipitation based Western blot assay; assay type: cell-based, Severe acute respiratory syndrome-related coronavirus
# Procedure, shortened: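 293T cells were co-transfected with ACE2-Flag and SARS-S plasmids, and total protein was extracted after 48 h. Lysates were immunoprecipitated overnight with protein A Sepharose and anti-Flag antibody (mouse IgG as control). Proteins were run on 10% PAGE and blotted with anti-Flag and anti-SARS-CoV-S antibodies plus an HRP secondary.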
# Vero E6 [8] = experiment: Antiviral activity against SARS-CoV-2 Wuhan-HU-1 infection on African green monkey Vero E6 cells assessed by viral nucleoprotein expression at 0.55 to 15 uM measured after 48 hrs by DAPI staining based indirect immunoflourescence microscopy relative to control; assay type: functional, cell-based; conditions: Severe acute respiratory syndrome-related coronavirus, dose 0.55-15 µM
Structure (SMILES),selectivity ratio [1],CC50 [2] [µM],other results
C[C@@H]1O[C@@H](O[C@H]2[C@H](O[C@H]3CC[C@]4(C)[C@H]5CC=C6[C@@H]7CC(C)(C)CC[C@]7(C(=O)NCc7ccccc7Br)CC[C@@]6(C)[C@]5(C)CC[C@H]4C3(C)C)O[C@H](CO)[C@@H](O[C@@H]3O[C@@H](C)[C@H](O)[C@@H](O)[C@H]3O)[C@@H]2O)[C@H](O)[C@H](O)[C@H]1O,> 8.51,> 100,
C[C@@H]1O[C@@H](O[C@H]2[C@H](O[C@H]3CC[C@]4(C)[C@H]5CC=C6[C@@H]7CC(C)(C)CC[C@]7(C(=O)Nc7ccccc7Cl)CC[C@@]6(C)[C@]5(C)CC[C@H]4C3(C)C)O[C@H](CO)[C@@H](O[C@@H]3O[C@@H](C)[C@H](O)[C@@H](O)[C@H]3O)[C@@H]2O)[C@H](O)[C@H](O)[C@H]1O,5.06,31.7,
COc1ccccc1NC(=O)[C@]12CCC(C)(C)C[C@H]1C1=CC[C@@H]3[C@@]4(C)CC[C@H](O[C@@H]5O[C@H](CO)[C@@H](O[C@@H]6O[C@@H](C)[C@H](O)[C@@H](O)[C@H]6O)[C@H](O)[C@H]5O[C@@H]5O[C@@H](C)[C@H](O)[C@@H](O)[C@H]5O)C(C)(C)[C@@H]4CC[C@@]3(C)[C@]1(C)CC2,5.64,31.2,
COc1ccc(NC(=O)[C@]23CCC(C)(C)C[C@H]2C2=CC[C@@H]4[C@@]5(C)CC[C@H](O[C@@H]6O[C@H](CO)[C@@H](O[C@@H]7O[C@@H](C)[C@H](O)[C@@H](O)[C@H]7O)[C@H](O)[C@H]6O[C@@H]6O[C@@H](C)[C@H](O)[C@@H](O)[C@H]6O)C(C)(C)[C@@H]5CC[C@@]4(C)[C@]2(C)CC3)cc1,> 10,> 100,
C[C@@H]1O[C@@H](O[C@H]2[C@H](O[C@H]3CC[C@]4(C)[C@H]5CC=C6[C@@H]7CC(C)(C)CC[C@]7(C(=O)NCCCc7ccccc7)CC[C@@]6(C)[C@]5(C)CC[C@H]4C3(C)C)O[C@H](CO)[C@@H](O[C@@H]3O[C@@H](C)[C@H](O)[C@@H](O)[C@H]3O)[C@@H]2O)[C@H](O)[C@H](O)[C@H]1O,> 7.66,> 100,
C[C@@H]1O[C@@H](O[C@H]2[C@H](O[C@H]3CC[C@]4(C)[C@H]5CC=C6[C@@H]7CC(C)(C)CC[C@]7(C(=O)NCc7ccccc7Cl)CC[C@@]6(C)[C@]5(C)CC[C@H]4C3(C)C)O[C@H](CO)[C@@H](O[C@@H]3O[C@@H](C)[C@H](O)[C@@H](O)[C@H]3O)[C@@H]2O)[C@H](O)[C@H](O)[C@H]1O,> 15.8,> 100,
C[C@@H]1O[C@@H](O[C@H]2[C@H](O[C@H]3CC[C@]4(C)[C@H]5CC=C6[C@@H]7CC(C)(C)CC[C@]7(C(=O)OCc7ccccc7)CC[C@@]6(C)[C@]5(C)CC[C@H]4C3(C)C)O[C@H](CO)[C@@H](O[C@@H]3O[C@@H](C)[C@H](O)[C@@H](O)[C@H]3O)[C@@H]2O)[C@H](O)[C@H](O)[C@H]1O,1.29,21.6,
C[C@@H]1O[C@@H](O[C@H]2[C@H](O[C@H]3CC[C@]4(C)[C@H]5CC=C6[C@@H]7CC(C)(C)CC[C@]7(C(=O)NCc7ccccc7)CC[C@@]6(C)[C@]5(C)CC[C@H]4C3(C)C)O[C@H](CO)[C@@H](O[C@@H]3O[C@@H](C)[C@H](O)[C@@H](O)[C@H]3O)[C@@H]2O)[C@H](O)[C@H](O)[C@H]1O,> 22.9,> 100,Kd [3]: 2.16 µM; inhibition (Vero E6 [4]): Dose-Dependent Effect; Kd [5]: 3690 µM; Activity (Vero C1008): Non-Toxic; IC50 [6]: 0.97 µM; Kd [7]: Active; inhibition (Vero E6 [8]): Dose-Dependent Effect
C[C@@H]1O[C@@H](O[C@H]2[C@H](O[C@H]3CC[C@]4(C)[C@H]5CC=C6[C@@H]7CC(C)(C)CC[C@]7(C(=O)NCc7cccs7)CC[C@@]6(C)[C@]5(C)CC[C@H]4C3(C)C)O[C@H](CO)[C@@H](O[C@@H]3O[C@@H](C)[C@H](O)[C@@H](O)[C@H]3O)[C@@H]2O)[C@H](O)[C@H](O)[C@H]1O,5.92,34.9,
COc1cccc(NC(=O)[C@]23CCC(C)(C)C[C@H]2C2=CC[C@@H]4[C@@]5(C)CC[C@H](O[C@@H]6O[C@H](CO)[C@@H](O[C@@H]7O[C@@H](C)[C@H](O)[C@@H](O)[C@H]7O)[C@H](O)[C@H]6O[C@@H]6O[C@@H](C)[C@H](O)[C@@H](O)[C@H]6O)C(C)(C)[C@@H]5CC[C@@]4(C)[C@]2(C)CC3)c1,> 12,> 100,
C[C@@H]1O[C@@H](O[C@H]2[C@H](O[C@H]3CC[C@]4(C)[C@H]5CC=C6[C@@H]7CC(C)(C)CC[C@]7(C(=O)N(C)Cc7ccccc7)CC[C@@]6(C)[C@]5(C)CC[C@H]4C3(C)C)O[C@H](CO)[C@@H](O[C@@H]3O[C@@H](C)[C@H](O)[C@@H](O)[C@H]3O)[C@@H]2O)[C@H](O)[C@H](O)[C@H]1O,4.84,37.6,
C[C@@H]1O[C@@H](O[C@H]2[C@H](O[C@H]3CC[C@]4(C)[C@H]5CC=C6[C@@H]7CC(C)(C)CC[C@]7(C(=O)NCc7ccccc7F)CC[C@@]6(C)[C@]5(C)CC[C@H]4C3(C)C)O[C@H](CO)[C@@H](O[C@@H]3O[C@@H](C)[C@H](O)[C@@H](O)[C@H]3O)[C@@H]2O)[C@H](O)[C@H](O)[C@H]1O,> 17.6,> 100,
C[C@@H]1O[C@@H](O[C@H]2[C@H](O[C@H]3CC[C@]4(C)[C@H]5CC=C6[C@@H]7CC(C)(C)CC[C@]7(C(=O)Nc7ccccc7)CC[C@@]6(C)[C@]5(C)CC[C@H]4C3(C)C)O[C@H](CO)[C@@H](O[C@@H]3O[C@@H](C)[C@H](O)[C@@H](O)[C@H]3O)[C@@H]2O)[C@H](O)[C@H](O)[C@H]1O,1.85,33.5,
O=C(/C=C/c1ccc(O)c2oc(-c3ccc(O)c(O)c3)cc12)O[C@H](Cc1ccc(O)c(O)c1)C(=O)O,> 26,> 100,
COc1ccccc1CNC(=O)[C@]12CCC(C)(C)C[C@H]1C1=CC[C@@H]3[C@@]4(C)CC[C@H](O[C@@H]5O[C@H](CO)[C@@H](O[C@@H]6O[C@@H](C)[C@H](O)[C@@H](O)[C@H]6O)[C@H](O)[C@H]5O[C@@H]5O[C@@H](C)[C@H](O)[C@@H](O)[C@H]5O)C(C)(C)[C@@H]4CC[C@@]3(C)[C@]1(C)CC2,2,33.4,
C[C@@H]1O[C@@H](O[C@H]2[C@H](O[C@H]3CC[C@]4(C)[C@H]5CC=C6[C@@H]7CC(C)(C)CC[C@]7(C(=O)NCCc7ccccc7)CC[C@@]6(C)[C@]5(C)CC[C@H]4C3(C)C)O[C@H](CO)[C@@H](O[C@@H]3O[C@@H](C)[C@H](O)[C@@H](O)[C@H]3O)[C@@H]2O)[C@H](O)[C@H](O)[C@H]1O,> 13.6,> 100,
